From PubChem BioAssay
TRPC4 inh: inhibitors of mouse TRPC4 channel, primary screen, Fluo4 calcium, HEK293 TRPC4beta/mu-opioid cells. DAMGO-evoked Fluo4 calcium flux; stronger effect = lower value. B-score at 10 µM. AID 2247, 2010. 300,000 compounds, 0.39% hits;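 active = B-score over 3 SD under the library average, no early fluorescence shift, positive overall ratio signal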
Target sequence (Q9QUQ5 whole entry, looked up): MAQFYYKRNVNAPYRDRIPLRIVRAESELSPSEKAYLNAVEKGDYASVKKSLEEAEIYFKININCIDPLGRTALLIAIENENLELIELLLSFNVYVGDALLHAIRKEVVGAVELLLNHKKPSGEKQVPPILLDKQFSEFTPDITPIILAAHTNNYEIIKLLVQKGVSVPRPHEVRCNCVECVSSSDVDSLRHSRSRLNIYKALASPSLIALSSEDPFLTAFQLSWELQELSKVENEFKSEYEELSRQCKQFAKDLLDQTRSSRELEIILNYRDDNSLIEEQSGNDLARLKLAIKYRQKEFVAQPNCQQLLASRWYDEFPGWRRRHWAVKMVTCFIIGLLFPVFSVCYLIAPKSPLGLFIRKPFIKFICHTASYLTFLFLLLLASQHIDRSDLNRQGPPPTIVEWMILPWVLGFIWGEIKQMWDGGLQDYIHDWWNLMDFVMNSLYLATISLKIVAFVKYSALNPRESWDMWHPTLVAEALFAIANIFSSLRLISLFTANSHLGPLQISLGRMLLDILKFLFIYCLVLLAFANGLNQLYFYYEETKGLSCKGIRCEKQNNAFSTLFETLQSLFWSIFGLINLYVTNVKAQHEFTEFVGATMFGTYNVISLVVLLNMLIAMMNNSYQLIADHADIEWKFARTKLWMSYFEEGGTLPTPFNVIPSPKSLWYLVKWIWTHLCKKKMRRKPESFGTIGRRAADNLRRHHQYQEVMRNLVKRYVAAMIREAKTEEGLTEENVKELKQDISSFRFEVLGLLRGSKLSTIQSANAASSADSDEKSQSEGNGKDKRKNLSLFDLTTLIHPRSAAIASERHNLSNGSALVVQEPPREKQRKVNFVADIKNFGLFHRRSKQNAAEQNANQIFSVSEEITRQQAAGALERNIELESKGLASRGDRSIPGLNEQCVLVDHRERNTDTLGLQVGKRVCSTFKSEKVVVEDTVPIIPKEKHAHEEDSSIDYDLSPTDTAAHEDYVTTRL
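Test system – stable TRPC4beta/mu-opioid receptor HEK293 cells · Probe or stimulus – DAMGO, a submaximal dose followed by a maximal one · Dosing – one concentration per compound · Signal – Fluo4 calcium fluorescence by kinetic imaging, 5 s 1 Hz baseline · Evaluation – per-well B score of integrated baseline-normalized Fluo4 ratio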
Kir21 inh: inhibitors of mouse Kir2.1 inward-rectifier potassium channel. Inward rectifier potassium channel 2 (Mus musculus), P35561. HEK293-Kir2.1, FluxOR thallium flux fluorescence; stronger effect = lower value. B-score at 10 µM. 310,000 compounds, 0.85% hits. AID 1672, 2009;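 active = fluorescence ratio B-score at or below minus 3 SD of library scores, with starting-brightness B-score within 2 SD, cut at about -4.2 in these data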;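 also: channel flux triggered by added potassium and thallium sulfate stimulus; B-score of peak minus minimum fluorescence over baseline after thallium stimulus; more negative B-score means stronger Kir2.1 block with less thallium influx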
TRPC6 inhibitor: mouse TRPC6 channel inhibitors, primary screen, cell-based, HEK293, membrane potential dye; Short transient receptor potential channel 6 (Mus musculus), Q61143; ACh-evoked depolarization; stronger effect = lower value; B-score at 10 µM; 310,000 compounds, 1.1% hits; AID 2553, 2010;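 active = B-score under library mean minus 3 SD, initial fluorescence not abnormally high, positive integrated signal ratio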;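 also: B-score derived from integrated fluorescence ratio over the kinetic read; more negative B-score means stronger inhibition of depolarization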
TRPC4 potent: positive allosteric modulators of TRPC4, primary screen, cell-based, mouse TRPC4beta, HEK293 mu-opioid, Fluo-4 calcium. B-score at 10 µM. Short transient receptor potential channel 4 (Mus musculus), Q9QUQ5. DAMGO EC20, Fluo-4 Ca2+ flux; stronger effect = higher value. 310,000 compounds, 0.42% hits. AID 2227, 2009;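 active = B-score of calcium response area above 5 SD of library B-scores, with initial fluorescence ratio within 5 SD of library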
TRPC4 agonist: activators of mouse TRPC4 channel, primary screen, Fluo4 calcium, HEK293 TRPC4beta/mu-opioid cells | Short transient receptor potential channel 4 (Mus musculus), Q9QUQ5 | Fluo4 calcium fluorescence; stronger effect = higher value | B-score at 10 µM | 310,000 compounds, 0.49% hits;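 active = B-score above 5 SD of library B-scores, and initial fluorescence ratio not above library mean plus 5 SD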;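 also: positive B-score marks a calcium rise read as TRPC4 activation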
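system = HEK293 cells stably co-expressing mouse TRPC4beta and mu-opioid receptor | schedule = Fluo4 dye loading 45 min at room temperature, 110 s recording | measure = B-scored integrated calcium fluorescence ratio | signal = Fluo4 calcium-sensitive dye fluorescence, kinetic, 1 Hz baseline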
TRPC6 act: mouse TRPC6 channel activators, primary screen, cell-based, HEK293, membrane potential dye; Short transient receptor potential channel 6 (Mus musculus), Q61143; HEK293-TRPC6 membrane potential dye fluorescence; stronger effect = higher value; B-score at 10 µM; 310,000 compounds, 0.13% hits; AID 2550, 2010;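 active = B-score of the integrated fluorescence ratio above library mean plus 3 SD, and starting fluorescence ratio within library mean plus 5 SD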;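 also: higher score means more depolarization so channel activation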
TRPC4 sel inh 2: mouse TRPC4 off-target activity of TRPC6 inhibitors, second screen; shares compounds with TRPC6 inhibitor; HEK293 TRPC4/MOR, membrane potential dye fluorescence; channel activated by saturating DAMGO dose; inhibition, % at 10 µM; 920 compounds, 42% hits; AID 2776;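 active = compounds whose fluorescence signal differed from control wells by over 3 SD, either direction, in both duplicate plates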
TRPC4 spec: mouse TRPC4 modulation by TRPC6 hits, confirmation, selectivity assay for TRPC6 inhibitor project, cell-based, HEK293 TRPC4/mu-opioid, membrane potential dye; membrane potential fluorescence; shares compounds with TRPC6 inhibitor; activity change, negative = inhibition, % at 10 µM; AID 2777, 2010; 920 compounds, 61% hits;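 active = rise or fall in signal beyond 3 SD of buffer-only wells in both replicate plates, either sign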;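 also: integrated kinetic ratio of fluorescence range over baseline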
HEK293 MPD ctr 2-1: nonspecific membrane potential effects, parental HEK293, confirmation, counter-screen for TRPC6 inhibitor project, cell-based, second counter screen; shares compounds with TRPC6 inhibitor; parental HEK293 membrane potential dye fluorescence; maximal acetylcholine challenge after compound addition; signal change vs control, % at 10 µM; 920 compounds, 31% hits; AID 2779, 2010;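 active = membrane potential signal moving either way by over 3 SD of the maximum-effect control, in both duplicate plates, meaning non-specific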
HEK293 MPD ctr-1: membrane potential modulation in parental HEK293, confirmation, counter-screen for TRPC6 inhibitor project, cell-based. AID 2780, 2010. 920 compounds, 60% hits. parental HEK293 membrane potential dye fluorescence. shares compounds with TRPC6 inhibitor. membrane potential signal change, % at 10 µM;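 active = membrane potential signal shifting up or down by more than 3 SD of buffer-only wells, on both duplicate plates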
HEK293 MPD ctr-2: parental HEK293 membrane potential modulation, confirmation, counter-screen for TRPC6 modulator project, cell-based | membrane potential dye fluorescence | shares compounds with TRPC6 inhibitor | 2,400 compounds, 51% hits | AID 488924, 2010 | membrane potential signal change, % at 10 µM;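 active = membrane potential signal moves up or down beyond 5 SD from buffer-only wells, on both duplicate plates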
HEK293 MPD ctr 2-2: second counter-screen for TRPC6 modulators: effect in parental HEK293 cells. shares compounds with TRPC6 inhibitor. membrane potential dye fluorescence; after compound, maximal acetylcholine stimulation. inhibition, % at 10 µM. 2,400 compounds, 14% hits. AID 488926;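 active = membrane potential signal drops by more than 5 SD from the mean control signal, in both duplicate plates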
TRPC4/MOR mod: TRPC4 modulation by TRPC6 hit compounds, confirmation, selectivity assay for TRPC6 modulator project, cell-based, HEK293 TRPC4/mu-opioid, membrane potential dye, mouse; shares compounds with TRPC6 inhibitor; 2,400 compounds, 69% hits; percent change from control (negative = decrease, positive = increase), % at 10 µM; membrane potential fluorescence;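 active = membrane potential signal moved up or down beyond 5 SD of buffer control wells, in both duplicate plates, actives on both sides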
TRPC4 ctr inh 2: second check of whether TRPC6 modulators also affect mouse TRPC4; shares compounds with TRPC6 inhibitor; HEK293 TRPC4/mu-opioid, membrane potential dye fluorescence; stimulated with maximal-effect DAMGO; inhibition, % at 10 µM; 2,400 compounds, 55% hits;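 active = drop in membrane potential signal beyond 5 SD of the control wells in both duplicate plates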;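 also: TRPC4 counter screen for TRPC6 hits run under conditions tuned for TRPC6 not TRPC4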
TRPC6 inh conf: mouse TRPC6 channel inhibitors, confirmation, HEK293 cells, membrane potential dye, duplicate; AID 488960, 2010; shares compounds with TRPC6 inhibitor; inhibition, % at 10 µM; 3,300 compounds, 43% hits; ACh-evoked depolarization;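 active = fluorescence ratio falls more than 5 SD below the full-stimulation control mean, in both duplicate runs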;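 also: integrated fluorescence ratio of peak minus minimum over baseline after agonist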
TRPC6 act conf: mouse TRPC6 channel activators, confirmation, HEK293 cells, membrane potential dye, duplicate | shares compounds with TRPC6 inhibitor | HEK293-TRPC6 membrane potential dye fluorescence, FDSS | activation, % at 10 µM | 2,800 compounds, 11% hits | AID 488961, 2010;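 active = ratio signal rise beyond 5 SD above unstimulated control wells' mean, seen in both duplicate runs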
Large screens that a line does not name were inactive (follow-up assays come after a bar, where shown). In the library only some 2.9% were active in any assay of this set; here they are far more common.

Cc1[nH]c2ccccc2c1SCCN	none
Cc1ccc(C(=O)Nc2ccc(N3CCN(C)CC3)cc2)cc1C	TRPC6 inhibitor -6.1 | HEK293 MPD ctr-2 inactive | HEK293 MPD ctr 2-2 inactive | TRPC4/MOR mod -15% | TRPC4 ctr inh 2 44% | TRPC6 inh conf 42% | TRPC6 act conf inactive
COCCNC(=S)NN=C1CCCCC1	none
CC(C)c1csc(CN2CCC(N3CCC(C(=O)NCC4CCCO4)CC3)CC2)n1 (centres undefined)	none
O=C(CN1C(=O)c2ccc(Br)cc2C1=O)NCC1CCCO1 (centres undefined)	TRPC6 inhibitor -8.95 | HEK293 MPD ctr-2 inactive | HEK293 MPD ctr 2-2 inactive | TRPC4/MOR mod inactive | TRPC4 ctr inh 2 inactive | TRPC6 inh conf 81.5%
CC(=O)C1C(=O)c2c(cccc2[N+](=O)[O-])C1=Nc1ccc(S(N)(=O)=O)cc1 (centres undefined)	TRPC6 inhibitor -9.7 | HEK293 MPD ctr-2 -250% | HEK293 MPD ctr 2-2 inactive | TRPC4/MOR mod -51% | TRPC4 ctr inh 2 52% | TRPC6 inh conf inactive | TRPC6 act conf inactive
CCC(=O)N/N=C(\C)CC(=O)Nc1ccc(F)cc1	none
CC(C)Oc1ccc(C(CCN)C2CCCCC2)cc1 (centres undefined)	Kir21 inh -8.3, TRPC6 inhibitor -6.7 | TRPC4 sel inh 2 51% | TRPC4 spec inactive | HEK293 MPD ctr 2-1 inactive | HEK293 MPD ctr-1 inactive | TRPC6 inh conf inactive | TRPC6 act conf inactive
NC(=O)CSc1nnc(-c2cccc(S(=O)(=O)N3CCOCC3)c2)n1C1CCCCCC1	none
CSCC[C@H](NC(=O)OCc1ccccc1)C(=O)O	none
C=CCn1c(=N)n(CC(=O)c2ccc(Cl)cc2)c2ccccc21	TRPC6 inhibitor -5.87 | HEK293 MPD ctr-2 inactive | HEK293 MPD ctr 2-2 inactive | TRPC4/MOR mod 35.5% | TRPC4 ctr inh 2 93.0% | TRPC6 inh conf 57.5%
CCCCn1c(=NC(=O)c2ccco2)c(C(=O)OCC)cc2c(=O)n3ccccc3nc21	TRPC6 inhibitor -5.8 | HEK293 MPD ctr-2 inactive | HEK293 MPD ctr 2-2 inactive | TRPC4/MOR mod inactive | TRPC4 ctr inh 2 inactive | TRPC6 inh conf inactive | TRPC6 act conf inactive
CCc1ccc(NCc2ccc(OC)c(Cn3ccnc3)c2)cc1	TRPC6 inhibitor -5.39 | HEK293 MPD ctr-2 inactive | HEK293 MPD ctr 2-2 inactive | TRPC4/MOR mod -10.5% | TRPC4 ctr inh 2 51.5% | TRPC6 inh conf 40.0% | TRPC6 act conf inactive
Cc1nc2c(C)cccc2c2c1COC2	TRPC6 inhibitor -9.1 | TRPC4 sel inh 2 inactive | TRPC4 spec -30% | HEK293 MPD ctr 2-1 36% | HEK293 MPD ctr-1 -434% | TRPC6 inh conf 61% | TRPC6 act conf inactive
CN1CCN(C(=O)c2ccc(Cn3cc(Cl)cn3)o2)CC1	none
CCOc1ccc(NC(=O)C(CC(=O)O)Cc2ccccc2)cc1 (centres undefined)	none
CC(C)N(Cc1ccccc1)S(=O)(=O)c1ccc(F)cc1	none
Cc1ccc(C)c(OCCC(=O)NCCc2ccc(Cl)cc2)c1	none
O=C(COC(=O)/C=C/c1cccc(Cl)c1)NCCc1ccc(Cl)cc1Cl	none
O=C(Oc1ccc(F)c(F)c1)c1ccc2c(=O)n3c(nc2c1)CCC3	TRPC6 inhibitor -5.11 | HEK293 MPD ctr-2 inactive | HEK293 MPD ctr 2-2 inactive | TRPC4/MOR mod inactive | TRPC4 ctr inh 2 inactive | TRPC6 inh conf inactive | TRPC6 act conf inactive
CC1CN(C(=O)C(C)Sc2nc3ccccc3s2)CC(C)O1 (centres undefined)	none
CCOc1ccc(OCc2ccc(C(=O)OCc3ccccn3)o2)cc1	TRPC6 inhibitor -6 | HEK293 MPD ctr-2 inactive | HEK293 MPD ctr 2-2 inactive | TRPC4/MOR mod 11% | TRPC4 ctr inh 2 inactive | TRPC6 inh conf inactive | TRPC6 act conf inactive
COCCNc1nc2nonc2nc1N1CCC(N(C)C)C1 (centres undefined)	TRPC6 inhibitor -5.42 | HEK293 MPD ctr-2 inactive | HEK293 MPD ctr 2-2 inactive | TRPC4/MOR mod inactive | TRPC4 ctr inh 2 inactive | TRPC6 inh conf inactive | TRPC6 act conf inactive
CCOC(=O)c1cc2sccc2n1CC(=O)N1CCCc2ccccc21	none
